Measurements taken from ChEMBL document CHEMBL4428057, “Discovery, Synthesis, and Evaluation of 2,4-Diaminoquinazolines as a Novel Class of Pancreatic β-Cell-Protective Agents against Endoplasmic Reticulum (ER) Stress” (J Med Chem, 2016).
Activity calls are given as the source filed them.

Tests used:
[1] = test system: INS1; assay: Reversal of tunicamycin induced caspase-3 cleavage in rat INS-1 cells at 20 uM after 2 to 24 hrs by Western blot analysis; format: functional, cell-based
Summary of the method: (§1)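 Western blots of INS-1 cells (8×10^5/60-mm dish) treated with Tm 0.1 µg/mL ± compound 20 µM or DMSO for the indicated times. Lysates with EDTA and phosphatase inhibitors; 20 µg protein on 7% SDS-PAGE, PVDF. Primary antibodies at 1:1000 against ATF4, CHOP, cleaved caspase 3 or PARP; α-tubulin loading control; HRP secondaries. Representative of 3 experiments.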

[2] = test system: INS1; assay: Protection against tunicamycin induced endoplasmic reticulum stress in rat INS-1 cells assessed as increase in cell viability at 2.5 to 20 uM after 72 hrs by MTT assay; format: functional, cell-based
Summary of the method: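 INS-1 cells at 3×10^3/well in 384-well plates treated with Tm 0.1 µg/mL ± compound or DMSO for 72 h. MTT reagent for 3 h at 37 °C, crystal-dissolving solution for 4 h, absorbance at 570 nm. Means of 3 replicate wells, representative of 3 experiments, SD.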

[3] = molecular target: T1, Eukaryotic translation initiation factor 2-alpha kinase 3 (Rattus norvegicus) (UniProt Q9Z1Z1); assay: Inhibition of PERK pathway in rat INS-1 cells assessed as reduction in tunicamycin induced CHOP protein levels at 20 uM after 2 to 24 hrs by Western blot analysis; format: cell-based; summary of the method: as §1
T1 sequence (whole entry): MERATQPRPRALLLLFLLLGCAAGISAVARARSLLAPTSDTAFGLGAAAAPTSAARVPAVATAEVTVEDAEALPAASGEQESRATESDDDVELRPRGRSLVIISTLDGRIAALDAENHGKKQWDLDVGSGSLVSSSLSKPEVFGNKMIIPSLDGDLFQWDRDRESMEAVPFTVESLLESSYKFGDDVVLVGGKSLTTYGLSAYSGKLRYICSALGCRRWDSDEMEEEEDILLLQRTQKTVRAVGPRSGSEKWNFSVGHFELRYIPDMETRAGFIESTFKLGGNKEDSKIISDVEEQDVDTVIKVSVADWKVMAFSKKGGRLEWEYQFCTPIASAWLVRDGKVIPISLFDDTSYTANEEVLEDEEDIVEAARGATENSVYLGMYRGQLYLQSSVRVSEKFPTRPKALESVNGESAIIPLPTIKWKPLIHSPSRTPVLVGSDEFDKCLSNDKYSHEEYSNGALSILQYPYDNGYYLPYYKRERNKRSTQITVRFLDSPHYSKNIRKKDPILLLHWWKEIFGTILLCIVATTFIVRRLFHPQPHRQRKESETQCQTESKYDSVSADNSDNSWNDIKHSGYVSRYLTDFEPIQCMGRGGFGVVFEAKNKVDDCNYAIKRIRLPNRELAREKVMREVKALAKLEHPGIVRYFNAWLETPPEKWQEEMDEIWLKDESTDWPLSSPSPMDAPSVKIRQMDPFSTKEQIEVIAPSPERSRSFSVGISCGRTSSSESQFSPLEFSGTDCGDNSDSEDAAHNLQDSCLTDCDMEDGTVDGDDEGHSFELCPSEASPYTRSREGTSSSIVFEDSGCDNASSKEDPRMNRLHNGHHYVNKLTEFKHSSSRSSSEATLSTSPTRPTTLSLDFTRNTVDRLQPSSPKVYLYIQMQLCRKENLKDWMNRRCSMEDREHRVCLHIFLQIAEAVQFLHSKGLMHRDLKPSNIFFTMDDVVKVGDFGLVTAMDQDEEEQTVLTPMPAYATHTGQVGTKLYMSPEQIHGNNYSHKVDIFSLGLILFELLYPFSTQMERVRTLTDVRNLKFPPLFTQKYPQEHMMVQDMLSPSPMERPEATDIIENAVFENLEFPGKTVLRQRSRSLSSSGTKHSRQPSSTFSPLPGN

[4] = test system: INS1; assay: Reversal of tunicamycin-induced suppression of PDX1 mRNA levels in rat INS-1 cells at 20 uM after 24 hrs by qRT-PCR method; format: functional, cell-based
Summary of the method: (§2)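 INS-1 cells (4×10^5/well, 6-well plates) given Tm 0.1 µg/mL ± compound 20 µM or DMSO for 24 h. INS1, INS2, PDX1 and MafA mRNA measured by qRT-PCR with rat primers. Means of 3 replicate wells, representative of 3 independent experiments; SD.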

[5] = molecular target: T2, Cyclic AMP-dependent transcription factor ATF-6 alpha (Rattus norvegicus) (UniProt G3V909); assay: Inhibition of ATF6 in rat INS-1 cells assessed as suppression of tunicamycin induced GRP94 mRNA levels at 20 uM after 4 to 24 hrs by qRT-PCR method; format: cell-based
T2 sequence (whole entry): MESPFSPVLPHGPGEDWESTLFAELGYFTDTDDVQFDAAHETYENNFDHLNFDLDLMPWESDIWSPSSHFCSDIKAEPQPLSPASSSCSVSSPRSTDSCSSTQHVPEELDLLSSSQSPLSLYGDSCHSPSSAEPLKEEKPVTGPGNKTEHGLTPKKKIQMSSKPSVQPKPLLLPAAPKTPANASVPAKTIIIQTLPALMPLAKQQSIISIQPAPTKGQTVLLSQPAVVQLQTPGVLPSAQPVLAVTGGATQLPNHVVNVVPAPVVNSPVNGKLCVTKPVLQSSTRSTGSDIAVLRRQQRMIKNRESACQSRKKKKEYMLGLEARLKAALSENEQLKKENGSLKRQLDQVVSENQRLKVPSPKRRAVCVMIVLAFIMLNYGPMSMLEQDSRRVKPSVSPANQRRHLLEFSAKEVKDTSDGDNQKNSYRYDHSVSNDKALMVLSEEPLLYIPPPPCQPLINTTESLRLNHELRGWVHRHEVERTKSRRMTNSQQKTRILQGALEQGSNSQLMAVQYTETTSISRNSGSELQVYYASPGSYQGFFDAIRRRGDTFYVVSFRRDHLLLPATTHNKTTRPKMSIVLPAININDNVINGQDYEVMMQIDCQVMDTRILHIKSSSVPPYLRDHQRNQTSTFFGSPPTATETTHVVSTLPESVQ
Summary of the method: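 INS-1 cells seeded at 4×10^5/well in 6-well plates, given Tm 0.1 µg/mL ± compound 20 µM or DMSO for the indicated times. Bip or GRP94 mRNA measured by qRT-PCR, expressed as fold-increase over untreated control. Means of 3 replicate wells, representative of 3 independent experiments.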

[6] = molecular target: T1, Eukaryotic translation initiation factor 2-alpha kinase 3 (Rattus norvegicus); assay: Inhibition of PERK pathway in rat INS-1 cells assessed as reduction in tunicamycin induced ATF4 protein levels at 20 uM after 2 to 24 hrs by Western blot analysis; format: cell-based; summary of the method: as §1
[7] = test system: Beta-TC6; assay: Protection against tunicamycin induced endoplasmic reticulum stress in mouse BetaTC6 cells assessed as increase in cell viability after 72 hrs by CellTiter-Glo assay; format: functional, cell-based
Summary of the method: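 βTC6 cells (DMEM, 15% FBS) seeded at 3×10^3/well in 384-well plates with Tm 0.25 µg/mL ± compound or DMSO for 72 h. Viability by CellTiter-Glo (ATP luminescence) or MTT: 3 h with reagent at 37 °C, then 4 h with crystal-dissolving solution, absorbance at 570 nm. 3 replicate wells, 3 experiments.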

[8] = test system: INS1; assay: Reversal of tunicamycin-induced suppression of MafA mRNA levels in rat INS-1 cells at 20 uM after 24 hrs by qRT-PCR method; format: functional, cell-based; summary of the method: as §2

COc1ccc(CNc2nc(N3CCCCC3CO)nc3ccccc23)cc1 (racemic)
active: Activity [1] | Activity [2] | inhibition [3] | Activity [4] | inhibition [5] | inhibition [6] | Activity [7] Dose-dependent effect | Activity [8]
